Myeloid diff 2: compounds promoting myeloid differentiation | ER-HoxA9 myeloid progenitors, lysozyme-GFP differentiation, flow cytometry | calls only at 10 µM | actives 1% (n = 360,000) | AID 624256;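 active means normalized GFP-positive differentiation at or above the plate's own cutoff, the solvent-only control mean plus 3 SD; inconclusive means no clear call, values can overlap the other calls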;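 further: cells exposed to compound for four days before flow analysis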
SENP1 inh: blocks the human SENP1 SUMO protease catalytic domain; Q9P0U3; actives 0.21% (n = 360,000); inhibition, % at 10 µM; recombinant SENP1 catalytic domain, CyPet-SUMO1-YPet FRET cleavage;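 active means inhibition at least 30% at 10 µM, raw YFP signal under a set limit, fluorescence ratio 0.5 to 1.5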;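 further: 0% = enzyme with DMSO and 100% = no enzyme wells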
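Test system: hSENP1 catalytic domain, recombinant; Amount: 20 pM final SENP1 enzyme; Medium: Tris pH 8 buffer plus EDTA, NaCl, BME, BSA, NP40, catalase; Schedule: 50 min enzyme reaction, room temperature, light-protected; Technique: FRET fluorescence in CFP and YFP emission channels; Controls: no-enzyme wells low, DMSO-plus-enzyme wells high control.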
MT1-MMP act inh: inhibitors of human MT1-MMP activation. actives 0.061% (n = 360,000). HT1080 RFP-PRO-GFP cells, GFP/RFP ratio fluorescence, overnight; percent of plate control window, DMSO zero. GFP/RFP ratio change, % at 20 µM. P50281. AID 651647;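 active means GFP/RFP ratio change of at least 30% with cell ATP level not reduced by more than half and red fluorescence within 50% of control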
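Read-out: GFP/RFP fluorescence ratio; Test system: RFP-PRO-GFP reporter HT1080 cells; Compound dosing: single-point 20 µM compound, 1% DMSO; Times: overnight compound exposure at 37 °C.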
DAGLB inh: diacylglycerol lipase beta (human) inhibition. HEK293T DAGLB membrane lysate, EnzChek fluorogenic substrate. Q8NCG7. actives 0.059% (n = 340,000). AID 504411. inhibition, % at 5.17 µM; in the data active means inhibition above about 34%;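 further: 0% = enzyme with vehicle and 100% = wells lacking enzyme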
Target sequence (Q8NCG7 whole entry, looked up): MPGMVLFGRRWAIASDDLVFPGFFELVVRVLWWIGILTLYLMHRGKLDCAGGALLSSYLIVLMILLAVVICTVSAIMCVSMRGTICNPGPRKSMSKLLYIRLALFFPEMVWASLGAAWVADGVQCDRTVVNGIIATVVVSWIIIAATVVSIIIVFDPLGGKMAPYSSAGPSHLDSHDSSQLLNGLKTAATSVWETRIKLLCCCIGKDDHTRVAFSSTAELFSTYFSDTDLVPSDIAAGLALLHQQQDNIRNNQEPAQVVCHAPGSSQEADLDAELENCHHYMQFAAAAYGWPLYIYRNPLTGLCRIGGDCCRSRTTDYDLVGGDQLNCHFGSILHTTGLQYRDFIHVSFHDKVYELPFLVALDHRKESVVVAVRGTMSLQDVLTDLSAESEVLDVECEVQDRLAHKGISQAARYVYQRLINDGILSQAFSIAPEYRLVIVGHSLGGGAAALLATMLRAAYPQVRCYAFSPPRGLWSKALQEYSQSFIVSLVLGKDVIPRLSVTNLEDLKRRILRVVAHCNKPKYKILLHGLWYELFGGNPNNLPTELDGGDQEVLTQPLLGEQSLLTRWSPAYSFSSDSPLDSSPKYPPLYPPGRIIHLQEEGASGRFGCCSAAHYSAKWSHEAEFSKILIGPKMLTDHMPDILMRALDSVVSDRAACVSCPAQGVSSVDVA
NRP1-CendR mod: NRP-1/CendR interaction modulation; FAM-RPARPAR peptide binding to NRP-1, fluorescence polarization; inhibition, % at 25 µM; actives 0.85% (n = 360,000); AID 602438;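 active means inhibition or corrected inhibition above about 18%, plus a signal ratio from 0.5 to 1.5, limit read from the data, passing the limit was not always enough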
beta cell repl: MIN6 beta-cell proliferation induction. actives 0.29% (n = 330,000). AID 2380. proliferation, % at 10 µM. MIN6 cells proliferation, ATPlite luminescence, 48 h; cells starved in 0.2% serum; 100% = growth in 10% serum;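 active means compounds whose signal lies at least 3.5 SD above the mean of all wells on their plate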;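 further: 0% = DMSO-treated cells in low-serum medium and 100% = 10% serum control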
Myeloid diff CP1: myeloid differentiation induction; shares compounds with Myeloid diff 2; ER-HoxA9 myeloid progenitors, GFP/Mac1 double-positive flow; calls only; actives 2% (n = 2,300); AID 651706;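 active means share of green or green-and-red cells above 9 and 9% in run 1 or 4 and 3% in run 2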
GFP autofluor: counter-screen for myeloid differentiation promoters: compound fluorescence; shares compounds with Myeloid diff 2; ER-HoxA9 myeloid progenitors, no estrogen, GFP autofluorescence flow cytometry; vehicle wells 0%, positive control 100%; fluorescence response, % (no concentration beside the values); actives 7.4% (n = 2,300);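 active means over 5% cells positive for green fluorescent reporter, or over 2% positive for both it and APC stain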;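 further: range taken on the double positive population between DMSO and positive control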
Numbers without * were called inactive; i = inactive; ? = inconclusive; . = not tested or not shown; + = active, no number. The list is not random: actives were taken first. Their share in the collection is about 2.4%.

SMILES	Myeloid diff 2	SENP1 inh	MT1-MMP act inh	DAGLB inh	NRP1-CendR mod	beta cell repl	Myeloid diff CP1	GFP autofluor
Oc1ccc(C[C@H]2CNCCN2CCc2cccc(F)c2)cc1	i	0	0	-4	-2	-4	.	.
Cc1ccc(NC(=O)c2cc(S(=O)(=O)N3CCCC3)cn2C)cc1	i	-4	2	-5	-2	0	.	.
NC1=NC(=O)/C(=C/c2ccc(OCC(=O)O)cc2)S1	i	-4	2	-3	-3	0	.	.
O=C(Nc1cccc(C(F)(F)F)c1)c1cc(S(=O)(=O)N2CCCCC2)ccc1N1CCOCC1	i	1	-3	-3	9	-4	i	0
CCOC(=O)Cc1cnc(NC(=O)NC(C(=O)OCC)(c2ccccc2)C(F)(F)F)s1 (stereo unspecified)	i	2	-6	1	37*	-3	i	2
COc1ccc(N2C(=O)CN=C2Nc2nc(C)cc(C)n2)cc1OC	+	1	0	1	3	1	i	0
CC(C(=O)N1CCc2ccccc21)N1CCN(c2cccc(C(F)(F)F)c2)CC1 (stereo unspecified)	+	-1	4	-5	2	-1	i	0
CC1Nc2ncnc(N3CCOCC3)c2N(Cc2ccccc2)C1=O (stereo unspecified)	i	-1	0	4	-16	-1	i	0
CN(C)/C=C1\NC(=S)N(c2ccc(Cl)cc2)C1=O	i	-2	-6	2	-12	1	.	.
CCN(C(=O)COC(=O)CNC(=O)c1ccc(Cl)cc1Cl)c1c(N)n(Cc2ccccc2)c(=O)[nH]c1=O	i	1	4	-1	3	-1	.	.
CC1(C)Cc2ccccc2C(Nn2cnnc2)=N1	i	-9	0	3	-2	-2	.	.
O=C(O)c1ccccc1C(=O)Nc1cc(-c2ccccc2)[nH]n1	i	1	1	-1	-3	-3	.	.
CC1=NN(c2ccccc2C)C(=O)C1	i	1	7	3	8	.	i	0
COc1ccccc1CNC(=O)COC(=O)[C@H](Cc1c[nH]c2ccccc12)NC(=O)c1cccs1	i	-1	-2	2	4	0	.	.
COc1cccc(CNC(=O)c2ccc(NS(=O)(=O)c3ccc4[nH]c(=O)[nH]c4c3)cc2)c1	i	-2	0	-3	-3	-3	.	.
COc1ccc(CC(=O)NCC(=O)N/N=C/c2ccc(C)o2)cc1	i	2	0	-1	-19	0	.	.
CCc1nc2ccc(C(=O)NCCc3ccc(OC)cc3)cc2nc1CC	i	-1	4	-4	8	1	i	0
CCOc1c(Br)cc(C2CC(=O)Nc3cc(OC)c(OC)cc32)cc1OC (stereo unspecified)	i	2	3	-3	-8	-2	.	.
S=c1[nH]nc(-c2cccc(Cl)c2)n1Cc1ccccc1	i	1	0	4	-10	2	.	.
O=C1COc2ccc(C(=O)COC(=O)CNC(=O)c3ccco3)cc2N1	i	2	-4	-1	-2	-2	.	.
CCC(c1nc2ccccc2[nH]1)n1c(-c2ccnc(Cl)c2)nc2ccccc21 (stereo unspecified)	i	4	-7	.	-2	.	.	.
CN1CCN(c2ccc(-c3cc(NC=O)c4ncc(-c5ccc(F)cc5)n4c3)cc2)CC1	+	35	-12	.	-20	.	i	0
N#C/C(=C\N1CCN(Cc2ccc3c(c2)OCO3)CC1)c1nc2ccccc2s1	i	-21	-78	-1	-61	-5	+	0
O=CNc1ccc2c3c(cccc13)-c1ccccc1-2	+	-33	-124	-1	-12	.	i	0

Bioassay records: PubChem BioAssay, several laboratories
